Measured values of several laboratories.
Compare with care: the assays were run in different laboratories.
CA14: Carbonic anhydrase 14 (CA14, Homo sapiens, UniProt Q9ULX7)
OPRL1: Nociceptin receptor (OPRL1, Homo sapiens, UniProt P41146)
PIK3C3: Phosphatidylinositol 3-kinase catalytic subunit type 3 (PIK3C3, Homo sapiens, UniProt Q8NEB9)
nupG: nupG (Escherichia coli, UniProt P0AFF4)

| Structure (SMILES) | target | read-out | action | technique | notes | measurement | value |
| --- | --- | --- | --- | --- | --- | --- | --- |
| CC1Cc2ccccc2N1C(=O)NCCCCN(C)[C@@H]1Cc2cccc3[nH]c(=O)n(c23)C1 (mixture of isomers) | 5-hydroxytryptamine receptor 1A (HTR1A, Homo sapiens, UniProt P08908) | ligand displacement | – | radioligand | – | Ki | 0.0237 µM |
| Cc1occc(=O)c1O | CA14 | enzyme activity | inhibitor | stopped-flow | – | Ki | 7.2 µM |
| CNc1nc(C#Cc2ccc(Cl)s2)nc2c1ncn2[C@H]1[C@H](O)[C@H](O)[C@]2(C(=O)OCc3ccccc3)C[C@H]12 | OPRL1 | ligand displacement | – | radioligand | – | Ki | > 10 µM |
| CCCC[C@H](NC(=O)[C@H](C)c1c(C)[nH]c2ccc(O)cc12)c1ncc(-c2cc3ccccc3nc2OC)[nH]1 | Prostaglandin E2 receptor EP3 subtype (PTGER3, Homo sapiens, UniProt P43115) | cell-free assay | – | – | – | Ki | 5.32 µM |
| CCC(=O)N1CCC(C(=O)NCC(=O)N2CCN(c3nc(-c4cnc(N)nc4C(F)F)nc(N4CCOCC4)n3)CC2)CC1 | PIK3C3 | binding | – | competition with immobilised ligand | – | Kd | 0.1 µM |
| O=c1ccn([C@@H]2O[C@H](COP(=O)(O)OP(=O)(O)O[C@H]3OC[C@@H](O)[C@H](O)[C@H]3O)[C@@H](O)[C@H]2O)c(=O)[nH]1 | UDP-glucose 6-dehydrogenase (UGDH, Homo sapiens, UniProt O60701) | enzyme activity | inhibitor | – | – | Ki | 0.18 µM |
| CCOC(=O)[C@@]12C[C@@H]1[C@@H](n1cnc3c(NC)nc(C#Cc4ccc(Cl)s4)nc31)[C@H](O)[C@@H]2O | OPRL1 | ligand displacement | – | radioligand | – | Ki | > 10 µM |
| Nc1ncnc2c1ncn2[C@@H]1O[C@H](CO)[C@@H](O)[C@H]1O | nupG | binding | – | ITC | – | Kd | 99.7 µM |
| COc1ccccc1/C=C/C(=O)NC(=S)Nc1ccc(S(=O)(=O)N(C)c2ccccc2)cc1 | G-protein coupled receptor 55 (GPR55, Homo sapiens, UniProt Q9Y2T6) | β-arrestin recruitment | agonist | – | – | EC50 | 0.3 µM |
| CNCC[C@@H](Oc1ccccc1CCCF)c1ccccc1 | Norepinephrine transporter (Slc6a2, Rattus norvegicus, UniProt Q9WTR4) | ligand displacement | – | radioligand | cell membranes | Ki | 0.023 µM |
| C[C@]12CC[C@H](O)CC1=CC[C@@H]1[C@@H]2CC[C@]2(C)C(c3cccnc3)=CC[C@@H]12 | Estrogen receptor (ESR1, Homo sapiens, UniProt P03372, Y537C) | ligand displacement in cells | – | radioligand | – | Ki | 0.25 µM |
| CCOCc1nc(O)c(-c2nnc(Cc3ccc(Cl)cn3)o2)c(O)c1-c1c(OC)cccc1OC | Apelin receptor (APLNR, Homo sapiens, UniProt P35414) | cell-free assay | – | radioligand | – | Kd | 0.00015 µM |
| Cc1occc(=S)c1O | CA14 | enzyme activity | inhibitor | stopped-flow | – | Ki | 6.7 µM |
| Cc1cc(Nc2cc3ncccc3c(N[C@@H]3C[C@H]4CC[C@@H](C3)N4CCC#N)n2)n[nH]1 | Death-associated protein kinase 3 (DAPK3, Homo sapiens, UniProt O43293) | binding | – | competition with immobilised ligand | – | Kd | 0.019 µM |
| C=CC(=O)N1CCC(C(=O)NCC(=O)N2CCN(c3nc(-c4cnc(N)nc4C(F)F)nc(N4CCOCC4)n3)CC2)CC1 | PIK3C3 | binding | – | competition with immobilised ligand | – | Kd | 0.054 µM |
| CCCCN1CCC(COC(=O)c2ccc(N)c(OCF)c2)CC1 | Alpha-2C adrenergic receptor (ADRA2C, Homo sapiens, UniProt P18825) | cell-free assay | – | radioligand | – | Ki | 0.778 µM |
| C[C@H]1Oc2cc(cnc2N)-c2c(nn(C)c2C#N)CN(C)C(=O)c2ccc(F)cc21 | Serine/threonine-protein kinase PLK4 (PLK4, Homo sapiens, UniProt O00444) | cell-free assay | – | – | lysate | Ki | 0.107 µM |
| C=C(C)[C@@H]1CC=C(C)C(=O)C1 | OR1A1 (Homo sapiens, UniProt Q9P1Q5) | cAMP | agonist | luciferase | – | EC50 | 7.29 µM |
| Cc1cn([C@H]2C[C@H](O)[C@@H](CO)O2)c(=O)[nH]c1=O | nupG | binding | – | ITC | – | Kd | 162 µM |
| CCC(=O)N1CCC(C(=O)N(C)CC(=O)N2CCN(c3nc(-c4cnc(N)nc4C(F)F)nc(N4CCOCC4)n3)CC2)CC1 | PIK3C3 | binding | – | competition with immobilised ligand | – | Kd | 0.405 µM |
| N[C@H]1C[C@@H](C(=O)O)CC1=C(C(F)(F)F)C(F)(F)F | Ornithine aminotransferase, mitochondrial (OAT, Homo sapiens, UniProt P04181) | binding | – | stopped-flow | – | Kd | 3000 µM |
